Source: the RNAGym collection of RNA variant scans (doi:10.1126/science.aae0568)
This sample holds only a part of the variants without activity.

B1: tRNA (parent)
chain: GUUCCGUUGGCGUAAUGGUAACGCGUCUCCCUCCUAAGGAGAAGACUGCGGGUUCGAGUCCCGUACGGAACG

Variants of: B1
Test: yeast fitness relative to wild type (ratio to wild type); higher = fitter; tRNA-Arg(CCU), competitive growth, 37 C, YPD
How it was run: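 Variants of the tRNA-Arg(CCU) gene were chemically synthesised with a 3% per-site mutation rate across 69 sites and placed at the native genomic locus in Saccharomyces cerevisiae. Six parallel replicates of the pooled strains were competed in YPD at 37°C for 24 hours, and gene amplicons from the start and end populations were read by 100-nucleotide paired-end sequencing. Darwinian fitness relative to wild type was derived from changes in genotype frequencies. Genotypes required ≥ 100 starting reads, and estimates < 0.5 were set to 0.5.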

Variant | yeast fitness
C31U C61A A69U | 0.633
A15C G25A C61U | 0.664
C4G C5U C22G | ≤ 0.5
G12C C61G | 0.635
C5G U26C G44A A69U | ≤ 0.5
U3C A40C A45G C46A | ≤ 0.5
A15G A45U C61G | 0.6
G6C U47A G51C | 0.525
G9A U16C U32G G48C G58C | ≤ 0.5
G41A G51A C60G A65G | ≤ 0.5
U13A C30U U47A U59A C60U C62G C66U | 0.55
U8C G17A C34U C55G | ≤ 0.5
C24U U47C C62U | 0.803
C5U C31G C66U | 0.736
C27A C30A U35C C46G | ≤ 0.5
A21G G25C C27G A42C | ≤ 0.5
A45C G50A G63C | 0.578
C4A U16G G52C U64A | ≤ 0.5
C11U A14G A20G C24G | ≤ 0.5
U3C A36U | 0.656
C5U A14G C22U | ≤ 0.5
A20U G39C G48C G52C U53A | ≤ 0.5
A21G C29U G39A A45U | 0.547
A14U A42C C46A | ≤ 0.5

Variant | yeast fitness
A21C C27G U28A C29U C34U A57G G58C | ≤ 0.5
C24U G39A | 0.875
C5A C46A A69U | 0.738
C5A U28C G63C | 0.534
G38A C66U | 0.909
U7A U16C G17A C29U C31A C66G G67U | ≤ 0.5
C24U U59A C62A A69C | 0.552
A14G C31G U54G A57C C62U | ≤ 0.5
G10C A43U G48A G51A | ≤ 0.5
G9A C30G G58C | ≤ 0.5
U16A C30A A43C | 1.04
C22A C33A A36U | ≤ 0.5
G10A U16A U64A | 0.544
A21C G25C A57G | 0.516
U7G C60A A70C | 0.551
G9A C27U A43G | 0.588
G39C A43G | 0.684
C4U C11G C29U G48A G52A | ≤ 0.5
U2C G68C | 0.963
G44A G56C A57U | 0.596
C30U C46A U54A A57G | 0.52
G17A A37C U54A C55A C66G | ≤ 0.5
G51C G52C U59A | 0.614
A15U C62G | 0.646

Variant | yeast fitness
G17A C27U | 0.711
C27A U53G | 0.651
U28G U47C | 0.824
G9A A15C G56A C61U | ≤ 0.5
A14U C27G A57U | 0.527
C5U C33U A45C C46G A69U | ≤ 0.5
C27G G48A C60U | ≤ 0.5
U26A G39C | 0.751
G10C U35G C62G | 0.52
C33U C60U | 0.629
U7G A15G A21C | ≤ 0.5
G38C G56A G58A | 0.609
A42C C62G G67C | ≤ 0.5
C4A G10C C11U C27U A45U C60G | ≤ 0.5
G10C U16G C31A U32G C55U | ≤ 0.5
U13A A14C C22A G48C | 0.546
C31U G48C A69C | 0.67
C5A C66U | 0.857
A21G A45G G67A | 1
C22U G56C A57C C61G | ≤ 0.5
C46U C55U A69U | 0.76
C4A C29U C31G C33A | ≤ 0.5
A20U A40G G50A | ≤ 0.5
C4U A70C | 0.989

Variant | yeast fitness
C27U U28A U32A C34U A36C C55A G68A | ≤ 0.5
U2G G9C G12A A42C C46A U64C | ≤ 0.5
C5U C22G C30U C33G A69G | 0.552
C31G G52A U59A | ≤ 0.5
U7C C46G | 0.943
G6A U13A A40G A42G A57C C66U | 0.525
C31A C46G | 0.852
A21G G44A A45U | 0.914
C34G G39U U47G | ≤ 0.5
C11G C29A A40U | ≤ 0.5
C22G U35A U47C C55U | ≤ 0.5
U19C A37G A65U | 0.58
G6A C49A | 0.625
C11A A65C | 0.607
C11U A15C A65C A70U | ≤ 0.5
A14C C27G C30G G38C | ≤ 0.5
U7A G10C G17A C22U C27G | ≤ 0.5
C24U A69C | 0.887
C4U A36C A45C | ≤ 0.5
G38C A43C G51C G56C | ≤ 0.5
C30G C55G A57C U59C | ≤ 0.5
U19A A21U C24A U28C U53C C60G | ≤ 0.5
A14U C30U A42G C66G | ≤ 0.5
G10A A36C A43U | 0.573

Variant | yeast fitness
A15G A20C U54A C62U | ≤ 0.5
U16A G38C | 0.749
G12A A20C C61G C66A | ≤ 0.5
A15U U19C G23C C27G A45C G63C | ≤ 0.5
C22G A70U | 1.01
G10C G23A G52C C62U | 0.55
A20U C31A A37C A45G G68A | ≤ 0.5
G44C G51A G58C U59A | ≤ 0.5
U16C A37C G67A | 0.553
A21C C27U G41A | 0.966
C27U C34G A45U | 0.511
C27U G50A G52A U59C C66U | 0.53
C24G C46G C66U | ≤ 0.5
C4U G10A G23C | ≤ 0.5
U3A A21G U28A A42C A57G C66A | 0.733
U7A G23C C49G | 0.566
C5A G50A U53C C62A A69U | ≤ 0.5
U2C U54C | 0.873
C5A A21C C30G C34U G58C | ≤ 0.5
A14C A20U U35C A65G A69U | ≤ 0.5
G12C C31U U59A | 0.6
A14U A20U G63A | ≤ 0.5
C29G C34G C46A U53A C61U | 0.544
G48C G52C A57C G58A A70G | ≤ 0.5

Variant | yeast fitness
U7G G10C C29A C55U A69U | 0.534
C11U A36G | 0.822
C31G G41C | 0.696
G17A A20C C49G | ≤ 0.5
C22G A43U U64C | 0.611
A14G A36G C66U | 0.606
U3A U16C G68C | ≤ 0.5
A20G C24A C27A A42G A69C | 0.56
C11A A15U A20G | ≤ 0.5
U2C G25A | 0.943
A14G A21G A70U | 0.684
G56C A57C A70G | 0.594
C22U C29U G41A C62G | ≤ 0.5
G38C G41C A57C | 0.576
A43U G50A G68A | ≤ 0.5
C11G A20U C27G C29U C62U | ≤ 0.5
C24U A45U C55U G67U | ≤ 0.5
A21G G39C C62U | ≤ 0.5
C4G C5U C49A G56A G63C G68A | ≤ 0.5
A15U A36G | 0.665
U47C G52C | 0.612
U7A A21C C33A A45U C62A | ≤ 0.5
C5A U13A C30G A69C | ≤ 0.5
G6A C33A A42C | 0.578

Variant | yeast fitness
C34G G39A A70C | ≤ 0.5
A37U A40C A42G | ≤ 0.5
A15C U26A C31G U32A | ≤ 0.5
C31A A69U | 0.856
A21G A36G G51A A69C | ≤ 0.5
C5U G10A G68C | ≤ 0.5
C62A A69U | 0.652
C11G A15C C24U A43U G68A | ≤ 0.5
C46U G56A C61G | ≤ 0.5
C11A C22G G25A C34A G41A C66A | ≤ 0.5
A21C G25C U26G U59A A70C | 0.559
A21U C22G C33U G68A | ≤ 0.5
C11A C29A G56A C66G | ≤ 0.5
G41U C66U | 0.845
U7G C62G A69G | ≤ 0.5
U8A U28C U47A | ≤ 0.5
U3G C30U G48C | 0.593
C22A C24G C60G C66G | 0.542
U3A C5A G12C G25A C30U A69C | ≤ 0.5
G9A U19C C33U A40U U59A | ≤ 0.5
A14G C31G G58A | ≤ 0.5
G25A C29U A57U C62A A69G | ≤ 0.5
G6A A20C C61U | 0.663
